Results on 13 compounds are retold here after ChEMBL document CHEMBL2429727, “Syntheses, biological evaluation and SAR of ingenol mebutate analogues for treatment of actinic keratosis and non-melanoma skin cancer” (Bioorg Med Chem Lett, 2013).

As a reminder, the pKa is the negative logarithm of the acid dissociation constant. A high value points to a weaker acid or stronger base. In general, Emax refers to the size of the effect at its maximum, as opposed to the concentration needed. Usually EC50 stands for the concentration that produces a half-maximal response.

A short description of data set [1]: Dissociation constant, pKa of the compound. In kind it is physicochemical.
The nature of data set [2]: Chemical stability of the compound in aqueous buffer assessed as drug recovery after 16 hrs at pH 7.4 by HPLC analysis. In kind it is physicochemical. Particulars: read-out: Drug recovery. The essentials:
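DMSO stock diluted with pre-heated (37 °C) aqueous buffer pH 7.4 to at most 30% v/v organic content, then shaken. Held in the HPLC autosampler at 37 °C, first injected within 5 min, then injected repeatedly over 16 h. Recovery taken from the fall in compound peak area, UV detection normally at 270 nm.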

Data set [3] has as its system Keratinocyte. The data set is described as follows: Induction of IL-8 release in human primary epidermal keratinocytes after 6 hrs by HTRF assay relative to ingenol mebutate. In kind it is functional. Background: TR-FRET usually uses a lanthanide donor and a delayed reading to cut background.
Data set [4] is described as follows: Induction of necrosis in human HeLa cells after 30 mins by resazurin assay. In kind it is cell-based. Particulars: read-out: LC50. The essentials: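 HeLa cells exposed to increasing ester concentrations up to 400 µM for 30 min at 37 °C. Remaining metabolic activity then read with a resazurin-based dye. LC50 is the concentration causing 50% loss of metabolic activity.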

A short description of data set [5]: Induction of oxidative burst in polymorphonuclear leukocytes (unknown origin) isolated from buffy coat after 40 mins by fluorescence assay. In kind it is functional, cell-based. A digest of the protocol: (§1)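 PMN isolated and purified from fresh buffy coats, then incubated 40 min at ambient temperature with titrated compound (top concentration 10 µM) premixed with hydroethidine. Respiratory burst read as fluorescence in relative light units, emission 579 nm, excitation 485 nm. EC50 and Emax are expressed relative to the maximum effect of the ingenol mebutate reference.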

Data set [6] deals with Keratinocyte. The data set is described as follows: Induction of TNFalpha release in human primary epidermal keratinocytes after 6 hrs relative to ingenol mebutate. In kind it is functional. The essentials: (§2)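 Human adult log-phase primary epidermal keratinocytes subcultured at 10,000 cells/well. Incubated with titrated compound for 6 h at 37 °C in humidified 95% air/5% CO2. Secreted cytokines quantified on 4-spot cytokine plates. EC50 is the concentration giving 50% of the maximum effect of the ingenol mebutate reference. Emax is maximal response relative to that reference.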

The test system of data set [7] is Keratinocyte. The data set is described as follows: Induction of IL-8 release in human primary epidermal keratinocytes after 6 hrs by HTRF assay. In kind it is functional, cell-based.
The nature of data set [8]: Induction of oxidative burst in polymorphonuclear leukocytes (unknown origin) isolated from buffy coat at 10 uM after 40 mins by fluorescence assay relative to ingenol mebutate. In kind it is functional. A digest of the protocol: as §1
For data set [9], the target named is Protein kinase C delta type (Homo sapiens, UniProt Q05655). The data set is described as follows: Activation of PKCdelta (unknown origin) using phosphatidylserine […]. The essentials:
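PKCdelta assayed in vitro by phosphorylation of a PKC peptide substrate, with 0.05 mg/mL phosphatidylserine and no diacylglycerol so stimulation could be seen. Compounds serially diluted at semilogarithmic intervals, twelve points from 10 µM. Reaction started by adding ATP.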

The test system of data set [10] is Keratinocyte. The data set is described as follows: Induction of TNFalpha release in human primary epidermal keratinocytes after 6 hrs. In kind it is functional, cell-based. The essentials: as §2
Data set [11] is described as follows: Induction of oxidative burst in polymorphonuclear leukocytes (unknown origin) isolated from buffy coat at 10 uM after 40 mins by fluorescence assay in presence of PKC inhibitor bisindolylmaleimide 1. In kind it is functional, cell-based.
Data set [12] has as its system Keratinocyte. The data set is described as follows: Induction of TNFalpha release in human primary epidermal keratinocytes after 6 hrs in presence of PKC inhibitor bisindolylmaleimide 1. In kind it is functional, cell-based.
Data set [13] deals with Keratinocyte. The data set is described as follows: Induction of IL-8 release in human primary epidermal keratinocytes after 6 hrs by HTRF assay in presence of PKC inhibitor bisindolylmaleimide 1. In kind it is functional, cell-based.

Activity calls are given as the source filed them. The rule behind the calls is not given here.

Sequence of Protein kinase C delta type (Q05655 whole entry): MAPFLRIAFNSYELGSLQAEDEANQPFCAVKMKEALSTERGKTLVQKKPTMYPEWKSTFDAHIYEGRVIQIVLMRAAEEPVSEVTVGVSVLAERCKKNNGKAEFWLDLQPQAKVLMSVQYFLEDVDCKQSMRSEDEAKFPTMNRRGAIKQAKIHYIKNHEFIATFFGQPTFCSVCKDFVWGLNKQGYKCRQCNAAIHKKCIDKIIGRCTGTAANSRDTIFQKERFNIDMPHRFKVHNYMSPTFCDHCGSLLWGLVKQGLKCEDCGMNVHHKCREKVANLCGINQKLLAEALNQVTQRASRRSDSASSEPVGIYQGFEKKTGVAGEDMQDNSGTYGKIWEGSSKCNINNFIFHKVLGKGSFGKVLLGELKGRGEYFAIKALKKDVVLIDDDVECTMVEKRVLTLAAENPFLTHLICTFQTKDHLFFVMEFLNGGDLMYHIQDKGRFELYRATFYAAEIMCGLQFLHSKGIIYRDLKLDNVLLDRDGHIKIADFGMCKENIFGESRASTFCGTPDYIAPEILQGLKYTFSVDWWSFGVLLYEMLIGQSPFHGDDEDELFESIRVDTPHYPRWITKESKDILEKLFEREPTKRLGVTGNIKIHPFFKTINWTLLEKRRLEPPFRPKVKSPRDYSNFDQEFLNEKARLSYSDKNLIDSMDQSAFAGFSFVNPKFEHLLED

`C/C=C(\C)C(=O)O[C@H]1C(C)=C[C@]23C(=O)[C@@H](C=C(CO)[C@@H](O)[C@]12O)[C@H]1[C@@H](C[C@H]3C)C1(C)C` had a pKa in data set [1] of 5.02. The remaining at 16 h in data set [2] worked out at 45%. Also, the maximal response (Emax) in the data set with Keratinocyte [3] was 75%; with Keratinocyte [6] it was 81%. Moreover, the CC50 at 0.5 h in [4] was found to be 237000 nM. For the same compound, the EC50 was 7.5 nM in data set [5] and 112 nM with Keratinocyte [7]. In data set [8], this compound showed a maximal effect (Emax) at 10 µM of 92%.

With `C/C=C(/C)C(=O)O`, the pKa in [1] worked out at 4.3.

Turning to `CC1=C[C@]23C(=O)[C@@H](C=C(CO)[C@@H](O)[C@]2(O)[C@H]1OC(=O)C1(C)CCCCC1)[C@H]1[C@@H](C[C@H]3C)C1(C)C`, the half-maximal effective concentration (EC50) is 2.9 nM in data set [9] (read-out: EC50), 13 nM in the data set with Keratinocyte [10], 7.6 nM in [5] and 22 nM in the data set with Keratinocyte [7]. In data set [2], the remaining at 16 h came to 70%. For the same compound, the values for the maximal response (Emax) in the data set with Keratinocyte [3] and in the data set on Keratinocyte [6] were 52% and 62%, respectively. Besides, the CC50 at 0.5 h in [4] worked out at 61000 nM. The compound also yielded an Emax at 10 µM in [8] of 127%.

For `C/C=C(/C)C(=O)O[C@H]1C(C)=C[C@@]23C(=O)[C@H]([C@H]4[C@@H](C[C@H]2C)C4(C)C)[C@H](F)C(CO)=C[C@]13O`, the EC50 result in data set [9] is “Not Active”; in the data set with Keratinocyte [10], 1210 nM; in data set [5] it was 1240 nM; with Keratinocyte [7] it was 1130 nM. In data set [2], the remaining at 16 h is over 95%. Further, the maximum response (Emax) came out at 57% with Keratinocyte [3] and 67% in the data set on Keratinocyte [6].

For `C/C=C(/C)C(=O)O[C@H]1C(C)=C[C@]23C(=O)[C@@H](C=C(CO)[C@@H](O)[C@]12O)[C@H]1[C@@H](C[C@H]3C)C1(C)C` [INGENOL MEBUTATE], the concentration for a half-maximal effect (EC50) in [9] (read-out: EC50) stood at 4.1 nM; with Keratinocyte [10], 11.2 nM; in data set [5], 8.7 nM; in the data set with Keratinocyte [7], 10.3 nM. The remaining at 16 h in [2] amounted to 60%. Further, the result (in data set [11]; in the data set with Keratinocyte [12]; in the data set on Keratinocyte [13]) was inactive. Moreover, the CC50 at 0.5 h in data set [4] worked out at 230000 nM.

`CCC(CC)C(=O)O[C@H]1C(C)=C[C@]23C(=O)[C@@H](C=C(CO)[C@@H](O)[C@]12O)[C@H]1[C@@H](C[C@H]3C)C1(C)C`: the concentration for a half-maximal effect (EC50) was 4.5 nM in data set [9] (read-out: EC50), 27 nM in the data set with Keratinocyte [10], 6.3 nM in data set [5] and 43 nM in the data set on Keratinocyte [7]. Also, the remaining at 16 h in data set [2] turned out to be 60%. The maximal effect (Emax) was 59% with Keratinocyte [3] and 62% with Keratinocyte [6]. For the same compound, in [4], the CC50 at 0.5 h was 86000 nM. This compound returned an Emax at 10 µM in [8] of 109%.

Consider `CCCCCCCCCCCCCCCC(=O)O[C@H]1C(C)=C[C@]23C(=O)[C@@H](C=C(CO)[C@@H](O)[C@]12O)[C@H]1[C@@H](C[C@H]3C)C1(C)C`, for which the EC50 in data set [9] (read-out: EC50) came to 4.7 nM; with Keratinocyte [10], 8.4 nM; in [5], 28 nM; in the data set with Keratinocyte [7], 7.3 nM. Moreover, the results for the Emax with Keratinocyte [3] and in the data set with Keratinocyte [6] were 109% and 115%, respectively. Moreover, the CC50 at 0.5 h in data set [4] worked out at 400000 nM. The maximum response (Emax) at 10 µM in [8] worked out at 106%.

On to `CC1=C[C@]23C(=O)[C@@H](C=C(CO)[C@@H](O)[C@]2(O)[C@H]1OC(=O)C(C)=C(C)C)[C@H]1[C@@H](C[C@H]3C)C1(C)C`, for which the EC50 worked out at 5.3 nM in data set [9] (read-out: EC50), 8 nM in the data set on Keratinocyte [10], 5.9 nM in data set [5] and 8.6 nM in the data set with Keratinocyte [7]. Moreover, the remaining at 16 h in data set [2] came to 75%. Also, the maximal effect (Emax) was found to be 102% in the data set on Keratinocyte [3] and 97% in the data set with Keratinocyte [6]. In data set [4], the CC50 at 0.5 h worked out at 174000 nM. Besides, the Emax at 10 µM in [8] came to 106%.

As for `C/C=C(/C(=O)O[C@H]1C(C)=C[C@]23C(=O)[C@@H](C=C(CO)[C@@H](O)[C@]12O)[C@H]1[C@@H](C[C@H]3C)C1(C)C)c1ccccc1`, the concentration giving a half-maximal response (EC50) is 5.2 nM in [9] (read-out: EC50), 4.9 nM with Keratinocyte [10], 7.4 nM in [5] and 3.8 nM in the data set on Keratinocyte [7]. In addition, the remaining at 16 h in data set [2] came to 72%. Besides, the maximal response (Emax) in the data set with Keratinocyte [3] worked out at 97%; in the data set on Keratinocyte [6], 110%. Further, the CC50 at 0.5 h in data set [4] amounted to 103000 nM. In data set [8], this compound registered an Emax at 10 µM of 126%.

On to `CCCCCCCCCC(=O)O[C@H]1C(C)=C[C@]23C(=O)[C@@H](C=C(CO)[C@@H](O)[C@]12O)[C@H]1[C@@H](C[C@H]3C)C1(C)C`, for which the EC50 is 5.3 nM in data set [9] (read-out: EC50), 11 nM with Keratinocyte [10], 10 nM in data set [5] and 8 nM in the data set with Keratinocyte [7]. The Emax was 94% in the data set with Keratinocyte [3] and 96% with Keratinocyte [6]. Also, in data set [4], the CC50 at 0.5 h amounted to 117000 nM. Besides, the Emax at 10 µM in data set [8] is 137%.

As for `C=C(C)C(=O)O[C@H]1C(C)=C[C@]23C(=O)[C@@H](C=C(CO)[C@@H](O)[C@]12O)[C@H]1[C@@H](C[C@H]3C)C1(C)C`, the remaining at 16 h in data set [2] was 20%. The figures for the Emax with Keratinocyte [3] and in the data set with Keratinocyte [6] were 74% and 77%, respectively. In addition, the EC50 in the data set on Keratinocyte [10] turned out to be 213 nM; in [5] it was 6.1 nM; with Keratinocyte [7], 246 nM. Moreover, the CC50 at 0.5 h in data set [4] amounted to 406000 nM. Moreover, the maximal response (Emax) at 10 µM in data set [8] is 114%.

With `CO/N=C(\C(=O)O[C@H]1C(C)=C[C@]23C(=O)[C@@H](C=C(CO)[C@@H](O)[C@]12O)[C@H]1[C@@H](C[C@H]3C)C1(C)C)c1ccccc1`, the concentration giving a half-maximal response (EC50) in data set [9] (read-out: EC50) was 10.6 nM; in the data set with Keratinocyte [10] it was 1600 nM; in [5] it was 49 nM; with Keratinocyte [7], 147 nM. Moreover, the remaining at 16 h in data set [2] was determined as 68%. In addition, the Emax with Keratinocyte [3] amounted to 54%; in the data set with Keratinocyte [6], 52%. In addition, the CC50 at 0.5 h in data set [4] turned out to be 92000 nM. Moreover, in data set [8], the maximum response (Emax) at 10 µM amounted to 120%.

In the case of `CC1=C[C@]23C(=O)[C@@H](C=C(CO)[C@@H](O)[C@]2(O)[C@H]1OC(=O)C12C[C@@H]4C[C@@H](C[C@H]1C4)C2)[C@H]1[C@@H](C[C@H]3C)C1(C)C`, the remaining at 16 h in data set [2] worked out at 70%. Moreover, the figures for the maximum response (Emax) in the data set with Keratinocyte [3] and in the data set with Keratinocyte [6] were 65% and 55%, respectively. Further, the EC50 came out at 36 nM in the data set on Keratinocyte [10], 8.3 nM in [5] and 27 nM in the data set on Keratinocyte [7]. Also, the CC50 at 0.5 h in data set [4] was 77000 nM. This compound also came in with an Emax at 10 µM in [8] of 136%.
